Data as given in ChEMBL document CHEMBL1133641, “A new class of potential chloroquine-resistance reversal agents for Plasmodia: syntheses and biological evaluation of 1-(3'-diethylaminopropyl)-3-(substituted phenylmethylene)pyrrolidines” (2000).
The source made the active and inactive calls. The rule behind the calls is not given here.

How the values were obtained:
[1] = system: Plasmodium yoelii nigeriensis; experiment: In Vitro inhibition of Heme Oxygenase in Cell-free parasite Plasmodium yoelii at concentration 10 uM;NI denotes nil inhibition; format: functional
In short: (§1)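 Heme oxygenase activity was measured as bilirubin formation in a post-mitochondrial fraction. The parasite enzyme came from cell-free P. yoelii, isolated from infected blood by density gradient centrifugation and saponin lysis. The host enzyme came from infected liver. Compounds were tested at 10–100 µM and preincubated for 10 min before the reaction was started.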

[2] = system: Plasmodium yoelii nigeriensis; experiment: Inhibition of heme oxygenase in Plasmodium yoelii nigeriensis isolated from infected mice (Mus musculus) (oral); format: functional
In short: (§2)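 Swiss albino mice carried P. yoelii nigeriensis tolerant to CQ up to 120 mg/kg. They received compound orally at 15 mg/kg body wt for 5 days. Parasites were then isolated from blood by density gradient centrifugation and saponin lysis, and enzyme inhibition was measured as percent inhibition.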

[3] = system: Plasmodium yoelii nigeriensis; experiment: In Vitro inhibition of Heme Oxygenase in Cell-free parasite Plasmodium yoelii at concentration 50 uM;NI denotes nil inhibition; format: functional; in short: as §1
[4] = biological target: T1, Glutathione S-transferase (Plasmodium yoelii yoelii) (UniProt Q7REH6); experiment: Inhibition of Glutathione S-transferase in Plasmodium yoelii nigeriensis isolated from infected mice (Mus musculus) (oral); conditions: concentration not given here; in short: as §2
T1 sequence (whole entry): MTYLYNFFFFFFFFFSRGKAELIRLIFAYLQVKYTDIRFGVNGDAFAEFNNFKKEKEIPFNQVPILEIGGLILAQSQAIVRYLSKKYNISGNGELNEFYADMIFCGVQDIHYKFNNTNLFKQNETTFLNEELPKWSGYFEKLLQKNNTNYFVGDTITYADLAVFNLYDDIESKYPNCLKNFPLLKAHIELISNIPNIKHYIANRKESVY

[5] = system: Plasmodium yoelii nigeriensis; experiment: In Vitro inhibition of Heme Oxygenase in Cell-free parasite Plasmodium yoelii at concentration 100 uM; format: functional; in short: as §1
[6] = system: Plasmodium yoelii nigeriensis; experiment: In Vitro inhibition of Heme Oxygenase in Cell-free parasite Plasmodium yoelii at concentration 100 uM;NI denotes nil inhibition; format: functional; in short: as §1
[7] = system: Plasmodium yoelii nigeriensis; experiment: In Vitro inhibition of Heme Oxygenase in Cell-free parasite Plasmodium yoelii at concentration 10 uM; format: functional; in short: as §1
[8] = system: Plasmodium yoelii nigeriensis; experiment: In Vitro inhibition of Heme Oxygenase in Cell-free parasite Plasmodium yoelii at concentration 50 uM; format: functional; in short: as §1
[9] = system: Plasmodium yoelii nigeriensis; experiment: Inhibition of heme oxygenase in Plasmodium yoelii nigeriensis isolated from infected mice (Mus musculus) (oral); NI denotes nil inhibition; format: functional, organism-based; in short: as §2
[10] = system: Plasmodium yoelii nigeriensis; experiment: In Vitro inhibition of Heme Oxygenase in Cell-free parasite Plasmodium yoelii at concentration 50 uM; NI denotes nil inhibition; format: functional; in short: as §1
[11] = In Vitro evaluation on percentage inhibition in Heme Oxygenase at concentration 100 (uM) of infected host; in short: as §1
[12] = In Vitro evaluation on percentage inhibition in Heme Oxygenase at concentration 50(uM) of infected host; in short: as §1
[13] = system: Plasmodium yoelii nigeriensis; experiment: In Vitro evaluation on percentage inhibition in Heme Oxygenase at concentration 100(uM) of Cell-free parasite Plasmodium yoelii; format: functional; in short: as §1
[14] = system: Plasmodium yoelii nigeriensis; experiment: Inhibition of heme oxygenase in Plasmodium yoelii nigeriensis isolated from infected mice (Mus musculus) (oral); NI denotes no inhibition; format: functional, organism-based; in short: as §2
[15] = biological target: T1, Glutathione S-transferase (Plasmodium yoelii yoelii); experiment: Inhibition of Glutathione S-transferase in Plasmodium yoelii nigeriensis isolated from infected mice (Mus musculus) (oral); NI denotes nil inhibition; in short: as §2
[16] = In Vitro evaluation on percentage inhibition in Heme Oxygenase at concentration 10 (uM)of infected host; in short: as §1

| inhibition [4] | inhibition [11] | inhibition [12] | NI [15] | inhibition [16] | Compound | NI [1] | Inhibition [2] | NI [3] | inhibition [5] | NI [6] | inhibition [7] | inhibition [8] | NI [9] | NI [10] | inhibition [13] | NI [14] |
| --- | --- | --- | --- | --- | --- | --- | --- | --- | --- | --- | --- | --- | --- | --- | --- | --- |
| 80% |  |  |  |  | CCN(CC)CCCN1CC/C(=C\c2ccc(OC)c(OC)c2)C1 | No inhibition | 100% | No inhibition | 100% | No inhibition | 100% | 100% |  |  |  |  |
| 10% |  |  |  |  | CCN(CC)CCCN1CC/C(=C\c2ccc3c(c2)OCO3)C1 | No inhibition |  |  | 100% | No inhibition | 100% | 100% | No inhibition | No inhibition |  |  |
|  | 84% | 41% |  |  | COc1ccc([C@@H]2Sc3ccccc3N(CCN(C)C)C(=O)[C@@H]2OC(C)=O)cc1 |  |  |  |  |  |  | 12.5% |  |  | 29% |  |
|  | 65% | 65% | No inhibition | 10% | CCN(CC)CCCN1CC/C(=C\c2ccccc2)C1 |  |  |  | 82% |  | 52% | 64% |  |  |  | inactive |
